The values that follow come from ChEMBL document CHEMBL1135922, “A common mechanism underlying promiscuous inhibitors from virtual and high-throughput screening” (J Med Chem, 2002).

Molecules are shown by their SMILES.

A short description of this assay: Aggregates forming ability by dynamic light scattering(DLS). Summed up: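 Compound from 10 mM DMSO stock diluted into filtered KPi (5, 50 or 500 mM); dynamic light scattering at 90° detector angle, 25 °C, argon-ion laser at 514.4 nm (helium-neon 632.8 nm for dyes absorbing at 514.4 nm). Mean particle diameter by cumulant analysis; scattering intensity recorded. Each value from four or more independent measurements.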
For `CC(C)c1ccc(/C=C2/C(=O)Nc3ccccc32)cc1`, the DLS Concentration came to 10 µM.
To `CC(C)CC(Oc1ccc(OC(=O)c2cc(-c3ccc(Cl)cc3)nc(-c3ccc(Cl)cc3)c2)cc1)C(=O)O` (stereo not given) belongs 50 µM; to `O=C1Nc2ccccc2/C1=C/c1ccc(-c2cccs2)s1`, 20 µM.
The value for `COC1CC[C@@]2(C)[C@@H](CC[C@@H]3[C@@H]2[C@@H](O)C[C@]2(C)[C@@H](NCCN)CC[C@@H]32)C1` (stereo not given in full) was 100 µM.
To `Oc1oc(/C=N/c2ccc(Oc3ccccc3)cc2)c2ccccc12` belongs 100 µM.
On to `Nc1c(/N=N/c2ccc(-c3ccc(/N=N/c4cc(S(=O)(=O)O)c5ccccc5c4N)cc3)cc2)cc(S(=O)(=O)O)c2ccccc12`, for which the DLS Concentration turned out to be 750 µM.
To `Cc1ccc(-c2cc(C(=O)O)cc(-c3ccc4ccccc4c3)n2)cc1` belongs 500 µM; to `Oc1ccc(/N=N/c2cccc(Br)c2)cc1`, 500 µM; to `C(=C1c2ccccc2-c2ccccc21)C1CCCNC1` (stereo not given), 100 µM.
The value for `CCCCc1ccc(-c2cc(C(=O)O)cc(-c3ccc(Cl)cc3)n2)cc1` was 50 µM; that for `O=C1C2C(C(=O)N1Nc1ccc([N+](=O)[O-])cc1[N+](=O)[O-])[C@@]1(Cl)C(Cl)=C(Cl)[C@]2(Cl)C1(Cl)Cl` (stereo not given in full) was 15 µM; that for `O=C(O)c1cc(-c2ccc(Cl)cc2)nc(-c2ccc(-c3ccccc3)cc2)c1` was 80 µM.
To `O=S(=O)(O)c1cccc2cccc(Nc3ccccc3)c12` belongs 1000 µM.
`O=C(N/N=C/c1ccccc1O)C(=O)N/N=C/c1ccccc1O` registered a DLS Concentration of 10 µM.
With `Oc1ccc(/N=N/c2ccc(Br)cc2)cc1`, the DLS Concentration was 10 µM.
To `Cc1cc(Cl)cc2c1C(=O)/C(=C1/Sc3cc(Cl)cc(C)c3C1=O)S2` belongs 20 µM.
For the compound `CCCCCCC(Oc1ccc(S(=O)(=O)c2ccc(OCc3ccccc3)cc2)cc1)C(=O)O` (stereo not given), the DLS Concentration turned out to be 500 µM.
To `CC(C)(C)c1cc(/C=C2/C(=O)Nc3ncccc32)cc(C(C)(C)C)c1O` belongs 10 µM; to `COc1ccc2c(c1)CC[C@@H]1[C@@H]2CC[C@]2(C)[C@@H](NCCCc3ccccc3)CC[C@@H]12`, 100 µM; to `CN(C)c1ccc(/C=C2/C(=O)Nc3ccccc32)cc1`, 30 µM.
The value for `OB(O)c1cc2ccccc2s1` was 100 µM; that for `O=C(Nc1nnc(Sc2nc3cc(Cl)ccc3s2)s1)c1cccs1` was 15 µM; that for `CC(C)(C)c1ccc(-c2cc(C(=O)O)cc(-c3ccc(Cl)c(Cl)c3)n2)cc1` was 50 µM.
The compound `O=C1Nc2ccccc2/C1=C\c1ccc2c(c1O)CCCC2` registered a DLS Concentration of 40 µM.
The value for `Oc1ccc(-c2csc(Nc3ccc(F)cc3F)n2)cc1O` was 300 µM.
The value for `O=C1OC2(c3cc(I)c(O)c(I)c3Oc3c2cc(I)c(O)c3I)c2c(Cl)c(Cl)c(Cl)c(Cl)c21` was 500 µM; that for `O=C1C(I)=CC(=C(c2cc(I)c(O)c(I)c2)c2ccccc2C(=O)O)C=C1I` was 10 µM; that for `COc1ccc2c(c1)CC[C@@H]1[C@@H]2CC[C@]2(C)[C@@H](NCCNc3ccc([N+](=O)[O-])cn3)CC[C@@H]12` was 40 µM.
To `O=C(O)c1cc(-c2ccc(Cl)cc2)nc(-c2ccc(Sc3ccc(Cl)cc3)cc2)c1` belongs 50 µM; to `O=C(O)COc1ccc(/N=N/c2ccc3cc(Br)ccc3c2O)cc1`, 20 µM.
